Screens deposited in PubChem by several laboratories.
Hck-Nef inh: inhibitors of human Hck kinase activated by Nef. P08631. Recombinant Hck-YEEI plus Nef, Z-Lyte FRET kinase assay. inhibition, % at 20 µM. actives 0.68% (n = 220,000);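 active = Hck-Nef kinase inhibition above about 50%, limit read from the data; inactive = inhibition below that limit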;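 note: 0% = DMSO with Hck plus Nef and 100% = Hck alone without Nef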
Runt-SMMHC FRET: blocks binding of human RUNX1 Runt domain to CBFb-SMMHC; actives 0.74% (n = 220,000); Cerulean-Runt/Venus-CBFb-SMMHC FRET ratio 530/480, 1 h; Q01196+Q13951; AID 1434; inhibition, % at 20 µM;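 active = mean inhibition across duplicate retests at 20 µM reaching about 50%, limit read from the data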;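 note: 0% = DMSO wells and 100% = wells with excess untagged CBFb-SMMHC; inhibitors lower the FRET ratio by blocking Runt binding to CBFb-SMMHC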
Target sequence (Q01196 whole entry, looked up, the tested form may be a part): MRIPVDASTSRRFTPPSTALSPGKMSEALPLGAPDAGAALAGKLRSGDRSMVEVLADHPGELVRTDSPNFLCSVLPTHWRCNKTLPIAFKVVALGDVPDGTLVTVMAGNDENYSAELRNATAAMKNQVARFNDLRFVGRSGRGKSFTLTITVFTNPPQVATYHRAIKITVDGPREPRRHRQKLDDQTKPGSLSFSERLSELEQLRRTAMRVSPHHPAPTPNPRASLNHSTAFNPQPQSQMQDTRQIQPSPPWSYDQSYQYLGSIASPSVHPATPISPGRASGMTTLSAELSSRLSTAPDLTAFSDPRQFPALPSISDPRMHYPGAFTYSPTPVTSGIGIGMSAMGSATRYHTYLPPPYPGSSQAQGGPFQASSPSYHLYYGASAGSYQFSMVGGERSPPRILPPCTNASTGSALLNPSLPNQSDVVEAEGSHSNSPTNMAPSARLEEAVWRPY
Target sequence (Q13951 whole entry, looked up, the tested form may be a part): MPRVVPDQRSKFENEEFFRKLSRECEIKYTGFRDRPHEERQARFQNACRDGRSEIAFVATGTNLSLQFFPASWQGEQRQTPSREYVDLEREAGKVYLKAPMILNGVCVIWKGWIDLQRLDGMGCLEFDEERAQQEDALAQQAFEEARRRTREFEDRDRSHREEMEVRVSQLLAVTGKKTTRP
CaV13 ICDI inh: Disruptors of the CACNA1D IQ motif to Ca2+-dependent inactivation inhibitor domain association, primary screening, Förster resonance energy transfer in intact living …; HEK cells, CFP/YFP FRET ICDI-IQ, plate reader, 10 min; percent FRET-ratio fall versus neutral wells; inhibition, % at 12.3 µM; actives 0.098% (n = 340,000); AID 743397;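 active = mean replicate inhibition of at least 30% and at least 1% of replicates passing that level; inconclusive = only one of the two criteria is met; inactive = neither criterion is met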;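 note: 0% = median of the neutral control wells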
Runt-CBFb FRET: inhibitors of human RUNX1 Runt domain binding to CBFb; Q01196+Q13951; Cerulean-Runt/Venus-CBFb FRET ratio 530/480, 1 h; inhibition, % at 20 µM; actives 0.46% (n = 220,000); AID 1496;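 active = inhibition over about 50% at 20 µM in the single-dose screen, limit read from the data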;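 note: 0% = DMSO wells and 100% = excess unlabeled CBFb competitor control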
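Assay system: Cerulean-Runt domain fusion protein, energy donor; Signal: fluorescence energy transfer, 422 nm excitation, 530/480 nm emission; Timing: 1 h compound exposure, room temperature; Control set: unlabeled CBFb; Medium: Tris buffer pH 7.5 with salts and BSA; Compound: single test concentration of 20 µM, 1% DMSO final; Probe or stimulus: Venus-CBFb 100 nM.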
RanGTP-Impb inh: inhibitors of RanGTP-importin-beta interaction, primary screen, biochemical, FRET, CFP-Ran, YFP-importin-beta, homogeneous. inhibition, % (no concentration beside the values). actives 1.1% (n = 300,000). cell-free CFP-Ran/YFP-importin-beta FRET ratio. AID 2216;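 active = more than half of the replicate wells show a fall in the fluorescence ratio signal beyond about 16%, limit read from the data, passing the limit was not always enough; inconclusive = exactly half of the replicate wells pass the set limit; inactive = fewer than half of replicates pass the limit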;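 note: 0% = DMSO wells and 100% = Ran loaded with GDP instead of GTP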
Hck-Nef confirm: Hck-Nef kinase inhibition, confirmation; shares compounds with Hck-Nef inh; Recombinant Hck-YEEI:Nef, Z-Lyte FRET kinase assay; calls only at 10 µM; actives 28% (n = 1,300); AID 463188;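 active = average inhibition of at least 50%, with Z-scores no higher than 3 in both the phospho-tyrosine peptide and fluorescence counterscreens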
An asterisk follows results filed as active; i = inactive; ? = inconclusive; nt = not tested or not shown; + = active, no number. Compounds with a hit are over-represented: about 1.5% of the library has one in this group of screens.

SMILES	Hck-Nef inh	Runt-SMMHC FRET	CaV13 ICDI inh	Runt-CBFb FRET	RanGTP-Impb inh	Hck-Nef confirm
Cc1cccn2c(=O)c3cc(C(=O)NCCCN4CCOCC4)n(C)c3nc12	nt	3.4	nt	0.2	nt	nt
Cc1ccc(NC2CCCCC2NS(=O)(=O)c2ccccc2)c(C)c1 (stereo unspecified)	nt	nt	-13.2	nt	-1.4	nt
O=C(Cn1c2ccc(F)cc2c2nc3n(c(=O)c21)CCS3)Nc1ccccc1C(F)(F)F	89.2*	-7.1	-2.2	-1.9	0.5	i
CCN1CCN(Cc2ccc(NC(=O)c3ccc(C)c(NC(=O)c4nccn4C)c3)cc2C(F)(F)F)CC1	16.5	3.7	-6.9	2.2	2.9	nt
O=C(Nc1c2ccccc2nc2ccccc12)C(Cl)(Cl)Cl	71.0*	-14.1	nt	11.7	135.1*	i
N#C/C(=C/c1ccc(-c2ccc(S(N)(=O)=O)cc2)o1)C(=O)Nc1ccccc1	3.1	-57.1	-5.0	-67.6	3.6	nt
C=CCn1c(C)cc(C(=O)Cn2ncc(Cl)c(Cl)c2=O)c1C	52.6*	-11.8	-5.4	-9.0	3.6	i
O=c1c2ccccc2nc(/C=C/c2ccc(Br)cc2)n1CCO	nt	nt	-3.1	nt	3.4	nt
CC(=O)c1sc(N/N=C\c2ccc(Br)cc2)nc1C	0.3	-49.7	-6.4	-23.5	-1.4	nt
O=C(NCc1ccc2c(c1)OCO2)C(=O)NC1CCCCC1	-1.6	1.3	-5.6	-1.1	?	nt
CCn1c(=O)cc(SCC(=O)Nc2ccc(OC)c(OC)c2)c2ccccc21	0.3	2.2	-9.0	2.4	-4.9	nt
N#Cc1cc2c(=O)n3ccccc3nc2n(CCCn2ccnc2)c1=N	55.4*	40.3	14.6	11.7	140.5*	i
CC(=O)N1CCc2c(sc(NC(=O)CN3C(=O)c4ccccc4C3=O)c2C(N)=O)C1	20.1	-0.4	-6.0	3.2	8.3	nt
COc1ccccc1Cc1c(-c2ccc(Cl)cc2)nc2c(C)cc(Br)cn12	nt	nt	-3.3	nt	nt	nt
N#Cc1ncn(-c2ccc(Oc3ccccc3)cc2)c1N	73.6*	-3.2	-2.3	-0.8	-0.3	i
CC1(C)CC(=O)C2=C(C1)c1c(ccc3ccccc13)NC2c1cc([N+](=O)[O-])cc([N+](=O)[O-])c1O (stereo unspecified)	51.4*	-6.6	-4.4	29.4	-2.4	+
N#CC1=C(N)Oc2cc(O)ccc2C1c1ccncc1 (stereo unspecified)	1.8	-109.1	nt	-38.4	-28.2	nt
COc1ccc(Cl)cc1C(=O)NCCCn1ccnc1	nt	nt	-10.7	nt	2.6	nt
Cc1nc2nc(C)c(CCC(=O)NCCC3=CCCCC3)c(C)n2n1	2.7	6.1	-8.8	0.8	7.2	nt
Cc1cccc(NCc2nc3ccccc3n2C)c1	-1.6	-6.1	nt	-0.4	-16.7	nt
CCN1CCN(Cc2ccc(NC(=O)c3ccc(C)c(NC(=O)c4cc(-c5ccc(Br)cc5)n[nH]4)c3)cc2C(F)(F)F)CC1	95.9*	39.7	-4.7	2.4	3.0	+
O=C1NC(=Nc2ccc(O)cc2)S/C1=C/c1ccco1	81.0*	1.5	-2.5	4.9	-5.8	i
O=C(O)CCC(=O)N1CCN(c2nc(-c3ccccc3)c3cc(Br)ccc3n2)CC1	nt	nt	-0.8	nt	27.9*	nt
CC1=C(C#N)C(C)C2=C(CC(C)(C)CC2=O)N1 (stereo unspecified)	14.4	50.2*	-4.1	22.3	4.9	nt
COc1ccc(C(=O)n2cc(C(=O)c3cc(C)ccc3O)cn2)cc1OC	67.3*	-5.9	-15.2	-1.5	0.1	+
SMILES	Hck-Nef inh	Runt-SMMHC FRET	CaV13 ICDI inh	Runt-CBFb FRET	RanGTP-Impb inh	Hck-Nef confirm
CCn1c(SCC(=O)NCc2ccco2)nnc1-c1ccncc1	24.6	-0.1	nt	-1.4	6.7	nt
Cc1ccc(NC(=O)CSc2nc3ccccc3c3nc(CCn4cncc4C)nn23)c(C)c1	72.1*	-3.3	-4.4	-2.2	?	i
CCOc1ccc(S(=O)(=O)N2CCCCC2)c(C)c1C	82.8*	-4.3	-5.1	-4.3	3.8	i
Nc1c(C(=O)NCCN2CCOCC2)c2nc3ccccc3nc2n1-c1cccc(F)c1	17.8	60.9*	nt	70.9*	78.0*	nt
COc1ccc(N2CC(NS(=O)(=O)c3cccnc3)CC2=O)cc1OC (stereo unspecified)	nt	nt	-5.1	nt	2.8	nt
O=C(O)CSc1cc(C(=O)c2ccccc2O)cn2c(=O)c3c(-c4ccccc4)csc3nc12	60.8*	-30.7	-17.5	-15.9	4.3	+
COc1ccccc1OCc1ccc(C(=O)NCC2CCCO2)cc1 (stereo unspecified)	nt	nt	-7.5	nt	nt	nt
CCOC(=O)CCC(=O)Nc1ccccc1C(N)=O	3.4	-0.7	-5.7	0.0	6.0	nt
CCC(C)Nc1nc(N)c([N+](=O)[O-])c(Nc2cc(OC)ccc2OC)n1 (stereo unspecified)	52.5*	-1.6	9.4	-3.2	2.1	i
O=C(CSc1nc2nc(-c3cccs3)cc(C(F)(F)F)c2c(=O)[nH]1)Nc1ccc(F)c(F)c1	53.8*	-1.2	-3.3	-7.9	0.5	nt
CC(=O)N(C(C)=O)c1ncnc2c1c(-c1ccc(Cl)cc1)nn2C(C)(C)C	73.5*	-5.3	-4.3	-1.5	5.3	i
c1ccc(N2CCN(c3nc4cc5c(cc4s3)OCCO5)CC2)cc1	0.0	2.9	-3.8	0.9	8.9	nt
COc1ccc(/C=C2\C(=O)ON=C2c2cccc([N+](=O)[O-])c2)cc1	53.4*	7.0	0.1	-1.7	6.1	i
COc1ccccc1/C=N\Nc1cn[nH]c(=O)c1Cl	61.1*	-1.4	0.2	1.0	4.3	i
CC(=O)Nc1ccc(Oc2ccccc2)cc1	9.2	-1.4	-1.7	0.1	2.4	nt
C=CCOc1ccc(Br)cc1/C=C1/SC(=Nc2ccc(C(=O)O)cc2)NC1=O	58.7*	-7.4	-9.4	-10.3	nt	+
O=C(N/N=C/c1ccc([N+](=O)[O-])cc1)c1cc(-c2ccc3c(c2)OCO3)n[nH]1	63.6*	-9.7	9.4	-2.4	4.0	i
Cc1cccc(COCC(CC(C)C)N2CCN(C(=O)c3ccc(C(C)(C)C)cc3)CCC2=O)c1 (stereo unspecified)	-8.5	-10.9	1.4	-16.2	8.7	nt
CCOc1ccc(S(=O)(=O)N2CCN(C)CC2)c(C)c1C	4.3	-1.4	-0.5	-1.7	0.0	nt
Brc1cccc(-c2nnc3sc(CN4CCC5(CC4)OCCO5)cn23)c1	2.7	1.9	-7.1	0.1	4.4	nt
CCCCn1c(N)c(N(CC)C(=O)c2cc(Br)ccc2Cl)c(=O)[nH]c1=O	2.7	-6.7	-4.6	-0.4	-1.7	nt
COc1ccccc1NS(=O)(=O)c1cc(NC(=O)c2cccs2)ccc1N1CCOCC1	22.0	1.1	4.3	16.0	1.0	nt
O=C(COc1ccc(F)cc1Br)NCc1ccccn1	0.9	-2.5	-6.0	-1.0	?	nt
